Data taken from ChEMBL document CHEMBL6083225, “Copper selective 8-aminoquinoline based tetradentate chelators as anticancer agents” (RSC Med Chem, 2024).
Activity calls are given as the source filed them. The rule behind the calls is not given here.

Assays:
A-375 = assay: Cytotoxicity against human A-375 cells assessed as cell viability incubated for 48 hrs by MTT assay; assay type: functional, cell-based; settings: A-375, 48 h
In short: (§1)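 5000 cells/well preincubated 24 h at 37 °C, 5% CO₂, then exposed to 3.1–100 μM for 48 h; untreated control, 5-FU positive control. MTT at 0.5 mg/mL in FBS-free DMEM for 4 h, formazan dissolved in DMSO, absorbance read at 570 nm. IC50 taken as half-maximal inhibitory concentration; mean ± SD of at least three independent experiments.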

A549 = assay: Cytotoxicity against human A549 cells assessed as cell viability incubated for 48 hrs by MTT assay; assay type: functional, cell-based; settings: A549, 48 h
In short: (§2)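 Cells seeded at 5000/well, held 24 h at 37 °C, 5% CO2, then exposed 48 h to 100, 50, 25, 12.5, 6.3 or 3.1 μM, with an untreated control. Then 0.5 mg mL⁻¹ MTT in FBS-free DMEM for 4 h at 37 °C, formazan dissolved in DMSO and read at 570 nm. IC50 is the mean ± SD of at least three independent experiments; 5-FU served as positive control.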

COLO-829 = assay: Cytotoxicity against human COLO-829 cells assessed as cell viability incubated for 48 hrs by MTT assay; assay type: functional, cell-based; settings: COLO-829, 48 h; in short: as §2
HeLa [1] = assay: Cytotoxicity against human HeLa cells assessed as cell viability incubated for 48 hrs by MTT assay; assay type: functional, cell-based; in short: as §1
HepG2 = assay: Cytotoxicity against human HepG2 cells assessed as cell viability incubated for 48 hrs by MTT assay; assay type: functional, cell-based; settings: HepG2, 48 h; in short: as §2
[2] = Cytotoxicity against human HaCaT cells assessed as cell viability incubated for 48 hrs by MTT assay; assay type: toxicity, cell-based; in short: as §2
[3] = Selectivity index, ratio of IC50 for cytotoxicity against human HaCaT cells assessed as cell viability to IC50 for cytotoxicity against human A549 cells assessed as cell viability; assay type: toxicity, cell-based; settings: HaCaT cells versus A549 cells
In short: (§3)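 Selectivity index is IC50 in non-cancer HaCaT keratinocytes divided by IC50 in the cancer line. Both IC50 values came from MTT viability after 48 h exposure (5000 cells/well, 3.1–100 μM, absorbance at 570 nm), each a mean of at least three independent experiments.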

[4] = Selectivity index, ratio of IC50 for cytotoxicity against human HaCaT cells assessed as cell viability to IC50 for cytotoxicity against human HeLa cells assessed as cell viability; assay type: toxicity, cell-based; settings: HaCaT cells versus HeLa cells, read-out: Ratio IC50; in short: as §3
[5] = Selectivity index, ratio of IC50 for cytotoxicity against human HaCaT cells assessed as cell viability to IC50 for cytotoxicity against human HepG2 cells assessed as cell viability; assay type: toxicity, cell-based; settings: HaCaT cells versus HepG2 cells; in short: as §3
HeLa [6] = assay: Antiproliferative activity against human HeLa cells assessed as inhibition of colony formation at 1.5 to 12 uM incubated for 14 days by crystal violet staining based analysis; assay type: functional, cell-based; settings: dose 1.5-12 µM, time 14.0 day
In short: (§4)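 1000 HeLa cells per 3.5 cm dish, treated after attachment with 0, 1.5, 3, 6 or 12 μM for 14 days, medium refreshed every 2 days. Cells were fixed in 100% methanol for 30 min and stained with 0.1% crystal violet for 30 min. Colonies were imaged and counted, normalised to control wells. At least triplicate.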

HeLa [7] = assay: Antiproliferative activity against human HeLa cells assessed as inhibition of colony formation at 12 uM incubated for 14 days by crystal violet staining based analysis; assay type: functional, cell-based; settings: time 14.0 day; in short: as §4
HeLa [8] = assay: Anti-migration activity in human HeLa cells assessed as increase in wound width at 14.5 uM incubated 24 hrs by wound-healing assay (reference value: 61%); assay type: functional
HeLa [9] = assay: Anti-migration activity in human HeLa cells assessed as inhibition of cell migration at 14.5 uM incubated 24 hrs by wound-healing assay; assay type: functional; set-up: scale not given: the % may be the effect or the level left
HeLa [10] = assay: Induction of apoptosis in human HeLa cells assessed as viable cells at 3.7 uM incubated for 48 hrs by Annexin V-FITC/PI staining based flow cytometry analysis (reference value: 91.2%); assay type: functional; settings: read-out: Activity
HeLa [11] = assay: Induction of apoptosis in human HeLa cells assessed as early apoptotic cells at 3.7 uM incubated for 48 hrs by Annexin V-FITC/PI staining based flow cytometry analysis (reference value: 2.56%); assay type: functional
HeLa [12] = assay: Induction of apoptosis in human HeLa cells assessed as late apoptotic cells at 3.7 uM incubated for 48 hrs by Annexin V-FITC/PI staining based flow cytometry analysis (reference value: 6.10 %); assay type: functional
HeLa [13] = assay: Induction of apoptosis in human HeLa cells assessed as necrotic cells at 3.7 uM incubated for 48 hrs by Annexin V-FITC/PI staining based flow cytometry analysis (reference value: 0.12%); assay type: functional
HeLa [14] = assay: Induction of apoptosis in human HeLa cells assessed as viable cells at 7.3 uM incubated for 48 hrs by Annexin V-FITC/PI staining based flow cytometry analysis (reference value: 91.2%); assay type: functional; settings: read-out: Activity
HeLa [15] = assay: Induction of apoptosis in human HeLa cells assessed as early apoptotic cells at 7.3 uM incubated for 48 hrs by Annexin V-FITC/PI staining based flow cytometry analysis (reference value: 2.56%); assay type: functional
HeLa [16] = assay: Induction of apoptosis in human HeLa cells assessed as late apoptotic cells at 7.3 uM incubated for 48 hrs by Annexin V-FITC/PI staining based flow cytometry analysis (reference value: 6.10 %); assay type: functional
HeLa [17] = assay: Induction of apoptosis in human HeLa cells assessed as necrotic cells at 7.3 uM incubated for 48 hrs by Annexin V-FITC/PI staining based flow cytometry analysis (reference value: 0.12%); assay type: functional
HeLa [18] = assay: Induction of apoptosis in human HeLa cells assessed as viable cells at 14.5 uM incubated for 48 hrs by Annexin V-FITC/PI staining based flow cytometry analysis (reference value: 91.2%); assay type: functional; settings: read-out: Activity
HeLa [19] = assay: Induction of apoptosis in human HeLa cells assessed as early apoptotic cells at 14.5 uM incubated for 48 hrs by Annexin V-FITC/PI staining based flow cytometry analysis (reference value: 2.56%); assay type: functional
HeLa [20] = assay: Induction of apoptosis in human HeLa cells assessed as late apoptotic cells at 14.5 uM incubated for 48 hrs by Annexin V-FITC/PI staining based flow cytometry analysis (reference value: 6.10 %); assay type: functional
HeLa [21] = assay: Induction of apoptosis in human HeLa cells assessed as necrotic cells at 14.5 uM incubated for 48 hrs by Annexin V-FITC/PI staining based flow cytometry analysis (reference value: 0.12%); assay type: functional
HeLa [22] = assay: Induction of apoptosis in human HeLa cells assessed as necrotic cells incubated for 48 hrs by Annexin V-FITC/PI staining based flow cytometry analysis; assay type: functional, cell-based; settings: dose 3.7-14.5 µM
HeLa [23] = assay: Induction of ROS production in human HeLa cells at 3.7 uM incubated for 48 hrs by H2DCFDA dye-based flow cytometry analysis; assay type: functional
In short: (§5)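 HeLa cells exposed to 0, 3.7, 7.3 or 14.5 μM for 48 h, trypsinised, washed in PBS, then loaded with H₂DCFDA (final 10 μM) at 37 °C for 30 min in the dark. DCF fluorescence (ex 498/em 522 nm) read by flow cytometry and expressed as percent of untreated cells. At least triplicate.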

HeLa [24] = assay: Induction of ROS production in human HeLa cells at 7.3 uM incubated for 48 hrs by H2DCFDA dye-based flow cytometry analysis; assay type: functional; in short: as §5
HeLa [25] = assay: Induction of ROS production in human HeLa cells at 14.5 uM incubated for 48 hrs by H2DCFDA dye-based flow cytometry analysis; assay type: functional; in short: as §5
HeLa [26] = assay: Induction of ROS production in human HeLa cells incubated for 48 hrs by H2DCFDA dye-based flow cytometry analysis; assay type: functional, cell-based; settings: dose 3.7-14.5 µM; in short: as §5
Mitochondrial membrane [27] = assay: Induction of mitochondrial membrane potential depolarization in human HeLa cells assessed as decrease in red to green fluorescence intensity ratio at 3.7 to 14.5 uM incubated for 48 hrs by JC-1 staining based flow cytometric analysis; settings: dose 3.7-14.5 µM
In short: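 HeLa cells attached overnight, then treated at 0, 3.7, 7.3 or 14.5 μM for 48 h and stained with JC-1. Red (590 nm) and green (527–529 nm) fluorescence measured by flow cytometry. Red/green ratio expressed as percent of untreated cells; one-way ANOVA, at least triplicate.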

Mitochondrial membrane [28] = assay: Induction of mitochondrial membrane potential depolarization in human HeLa cells assessed as green fluorescence intensity at 3.7 uM incubated for 48 hrs by JC-1 staining based flow cytometric analysis (reference value: 3.28); assay type: cell membranes
In short: (§6)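 HeLa cells grown in 10 cm dishes and left to attach overnight, then treated 48 h at 0, 3.7, 7.3 or 14.5 μM. Stained with JC-1 per kit instructions. Red (J-aggregate, 590 nm) and green (monomer, 527–529 nm) fluorescence read by flow cytometry. Red/green ratio expressed as % of untreated cells. At least triplicate; one-way ANOVA.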

Mitochondrial membrane [29] = assay: Induction of mitochondrial membrane potential depolarization in human HeLa cells assessed as red fluorescence intensity at 3.7 uM incubated for 48 hrs by JC-1 staining based flow cytometric analysis (reference value: 95.8); assay type: cell membranes; in short: as §6
Mitochondrial membrane [30] = assay: Induction of mitochondrial membrane potential depolarization in human HeLa cells assessed as green fluorescence intensity at 7.3 uM incubated for 48 hrs by JC-1 staining based flow cytometric analysis (reference value: 3.28; assay type: cell membranes; in short: as §6
Mitochondrial membrane [31] = assay: Induction of mitochondrial membrane potential depolarization in human HeLa cells assessed as red fluorescence intensity at 7.3 uM incubated for 48 hrs by JC-1 staining based flow cytometric analysis (reference value: 95.8); assay type: cell membranes; in short: as §6
Mitochondrial membrane [32] = assay: Induction of mitochondrial membrane potential depolarization in human HeLa cells assessed as green fluorescence intensity at 14.5 uM incubated for 48 hrs by JC-1 staining based flow cytometric analysis (reference value: 3.28); assay type: cell membranes; in short: as §6
Mitochondrial membrane [33] = assay: Induction of mitochondrial membrane potential depolarization in human HeLa cells assessed as red fluorescence intensity at 14.5 uM incubated for 48 hrs by JC-1 staining based flow cytometric analysis (reference value: 95.8); assay type: cell membranes; in short: as §6

## CN(C)CCNCCc1ccc2c(Cl)cc(Cl)c(N)c2n1.Cl.Cl.Cl
A-375
  IC50: 38.1 µM
A549
  IC50: 16.2 µM
COLO-829
  IC50: 40.2 µM
HeLa [1]
  IC50: 14.5 µM
HeLa [1]; dose <= 100.0 µM
  Activity: Dose-dependent-effect
HepG2
  IC50: 16.6 µM
[2]
  IC50 at 48 h: 41.1 µM
[3]
  selectivity ratio: 2.5
[4]
  selectivity ratio: 2.8
[5]
  selectivity ratio: 2.5
HeLa [6]
  Activity: Active
HeLa [7]
  Activity: Active
HeLa [8]
  Activity: 74%
HeLa [9]
  Activity: 33%
HeLa [10]
  viability at 3.7 µM: 90.6%
HeLa [11]
  Activity: 2.56%
HeLa [12]
  Activity: 6.48%
HeLa [13]
  Activity: 0.33%
HeLa [14]
  viability at 7.3 µM: 85.3%
HeLa [15]
  Activity: 6.06%
HeLa [16]
  Activity: 8.49%
HeLa [17]
  Activity: 0.1%
HeLa [18]
  viability at 14.5 µM: 49.3%
HeLa [19]
  Activity: 21.6%
HeLa [20]
  Activity: 28.9%
HeLa [21]
  Activity: 0.15%
HeLa [22]
  Activity: Dose-dependent-effect
HeLa [23]
  Activity: 125%
HeLa [24]
  Activity: 138%
HeLa [25]
  Activity: 150%
HeLa [26]
  Activity: Dose-dependent-effect
Mitochondrial membrane [27]
  Activity: Active
Mitochondrial membrane [28]
  Flu intensity: 5.51
Mitochondrial membrane [29]
  Flu intensity: 93.9
Mitochondrial membrane [30]
  Flu intensity: 8.25
Mitochondrial membrane [31]
  Flu intensity: 91.2
Mitochondrial membrane [32]
  Flu intensity: 37.3
Mitochondrial membrane [33]
  Flu intensity: 61.8

## O=c1[nH]cc(F)c(=O)[nH]1 [FLUOROURACIL]
A549
  IC50: 72.6 µM
COLO-829
  IC50: 48.7 µM
HeLa [1]
  IC50: 14.5 µM
HepG2
  IC50: 16.6 µM
[2]
  IC50 at 48 h: 30 µM
